In ChEMBL document CHEMBL1926642, “Relevance of the C-5 position to schweinfurthin induced cytotoxicity” (2011):

Key:
Type in all cases: functional
[1] = test system: SF-539; experiment: Growth inhibition of human SF539 cells after 48 hrs by sulforhodamine B assay; settings: SF-539, 48 h; for TGI: read-out: pTGI (converted)
[2] = test system: SK-MEL-28; experiment: Growth inhibition of human SK-MEL-28 cells after 48 hrs by sulforhodamine B assay; settings: SK-MEL-28, 48 h; for CC50: read-out: pLC50 (the source's name) (converted); for TGI: read-out: pTGI (converted)
[3] = test system: HL-60(TB); experiment: Growth inhibition of human HL-60(TB) cells after 48 hrs by sulforhodamine B assay; settings: HL-60, 48 h; for CC50: read-out: pLC50 (the source's name) (converted); for TGI: read-out: pTGI (converted)
Summary of the method: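 Run in the NCI 60 cell-line screen as the full 5-dose assay that follows initial single-dose testing; GI50 is read from the dose series.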

[4] = test system: A549; experiment: Growth inhibition of human A549 cells after 48 hrs by sulforhodamine B assay; settings: A549, 48 h; for TGI: read-out: pTGI (converted)
[5] = test system: UACC-257; experiment: Growth inhibition of human UACC257 cells after 48 hrs by sulforhodamine B assay; settings: UACC-257, 48 h; for TGI: read-out: pTGI (converted)
[6] = test system: PC-3; experiment: Growth inhibition of human PC3 cells after 48 hrs by sulforhodamine B assay; settings: PC-3, 48 h; for CC50: read-out: pLC50 (the source's name) (converted); for TGI: read-out: pTGI (converted)
[7] = test system: CAKI-1; experiment: Growth inhibition of human Caki1 cells after 48 hrs by sulforhodamine B assay; settings: CAKI-1, 48 h; for TGI: read-out: pTGI (converted)
[8] = test system: 786-0; experiment: Growth inhibition of human 786-0 cells after 48 hrs by sulforhodamine B assay; settings: 786-0, 48 h; for CC50: read-out: pLC50 (the source's name) (converted); for TGI: read-out: pTGI (converted)
[9] = test system: MDA-MB-435; experiment: Growth inhibition of human MDA-MB-435 cells after 48 hrs by sulforhodamine B assay; settings: MDA-MB-435, 48 h; for TGI: read-out: pTGI (converted)
[10] = test system: SN12C; experiment: Growth inhibition of human SN12C cells after 48 hrs by sulforhodamine B assay; settings: for TGI: read-out: pTGI (converted)
[11] = Growth inhibition of human Hs 578T cells after 48 hrs by sulforhodamine B assay
[12] = test system: OVCAR-4; experiment: Growth inhibition of human OVCAR4 cells after 48 hrs by sulforhodamine B assay; settings: OVCAR-4, 48 h; for TGI: read-out: pTGI (converted)
[13] = test system: SK-OV-3; experiment: Growth inhibition of human SKOV3 cells after 48 hrs by sulforhodamine B assay; settings: SK-OV-3, 48 h; for TGI: read-out: pTGI (converted)
[14] = test system: HCT-15; experiment: Growth inhibition of human HCT15 cells after 48 hrs by sulforhodamine B assay; settings: HCT-15, 48 h; for TGI: read-out: pTGI (converted)
[15] = test system: SNB-75; experiment: Growth inhibition of human SNB75 cells after 48 hrs by sulforhodamine B assay; settings: SNB-75, 48 h; for TGI: read-out: pTGI (converted)
[16] = test system: TK-10; experiment: Growth inhibition of human TK10 cells after 48 hrs by sulforhodamine B assay; settings: TK-10, 48 h; for TGI: read-out: pTGI (converted)
[17] = test system: MDA-MB-231; experiment: Growth inhibition of human MDA-MB-231/ATCC cells after 48 hrs by sulforhodamine B assay; settings: MDA-MB-231, 48 h; for CC50: read-out: pLC50 (the source's name) (converted); for TGI: read-out: pTGI (converted)
[18] = test system: BT-549; experiment: Growth inhibition of human BT549 cells after 48 hrs by sulforhodamine B assay; settings: BT-549, 48 h; for TGI: read-out: pTGI (converted)
[19] = test system: NCI-H226; experiment: Growth inhibition of human NCI-H226 cells after 48 hrs by sulforhodamine B assay; settings: NCI-H226, 48 h; for TGI: read-out: pTGI (converted)
[20] = test system: K562; experiment: Growth inhibition of human K562 cells after 48 hrs by sulforhodamine B assay; settings: K562, 48 h; for TGI: read-out: pTGI (converted)
[21] = test system: NCI-H460; experiment: Growth inhibition of human NCI-H460 cells after 48 hrs by sulforhodamine B assay; settings: NCI-H460, 48 h; for TGI: read-out: pTGI (converted)
[22] = test system: SK-MEL-5; experiment: Growth inhibition of human SK-MEL-5 cells after 48 hrs by sulforhodamine B assay; settings: SK-MEL-5, 48 h; for TGI: read-out: pTGI (converted)
[23] = test system: T47D; experiment: Growth inhibition of human T47D cells after 48 hrs by sulforhodamine B assay; settings: for TGI: read-out: pTGI (converted)
[24] = test system: NCI-H23; experiment: Growth inhibition of human NCI-H23 cells after 48 hrs by sulforhodamine B assay; settings: NCI-H23, 48 h; for TGI: read-out: pTGI (converted)
[25] = test system: SK-MEL-2; experiment: Growth inhibition of human SK-MEL-2 cells after 48 hrs by sulforhodamine B assay; settings: SK-MEL-2, 48 h; for TGI: read-out: pTGI (converted)
[26] = test system: OVCAR-3; experiment: Growth inhibition of human OVCAR3 cells after 48 hrs by sulforhodamine B assay; settings: OVCAR-3, 48 h; for TGI: read-out: pTGI (converted)
[27] = test system: SW-620; experiment: Growth inhibition of human SW620 cells after 48 hrs by sulforhodamine B assay; settings: SW-620, 48 h; for TGI: read-out: pTGI (converted)
[28] = test system: OVCAR-5; experiment: Growth inhibition of human OVCAR5 cells after 48 hrs by sulforhodamine B assay; settings: OVCAR-5, 48 h
[29] = test system: KM12; experiment: Growth inhibition of human KM12 cells after 48 hrs by sulforhodamine B assay; settings: KM12, 48 h; for TGI: read-out: pTGI (converted)
[30] = test system: RPMI-8226; experiment: Growth inhibition of human RPMI8226 cells after 48 hrs by sulforhodamine B assay; settings: RPMI-8226, 48 h; for TGI: read-out: pTGI (converted)
[31] = test system: A498; experiment: Growth inhibition of human A498 cells after 48 hrs by sulforhodamine B assay; settings: A498, 48 h; for TGI: read-out: pTGI (converted)
[32] = test system: NCI-H322M; experiment: Growth inhibition of human NCI-H322M cells after 48 hrs by sulforhodamine B assay; settings: for TGI: read-out: pTGI (converted)

COc1cc(/C=C/c2cc(O)c3c(c2)C[C@@H]2C(C)(C)[C@H](O)CC[C@@]2(C)O3)cc(O)c1C/C=C(\C)CCC=C(C)C
GI50 [1]: 0.0525 µM
LC50 [1]: 6.92 µM
TGI [1]: 1.66 µM
GI50 [2]: 1 µM
CC50 [2]: 7.94 µM
TGI [2]: 2.75 µM
GI50 [3]: 0.0468 µM
CC50 [3]: 37.2 µM
TGI [3]: 1.45 µM
LC50 [4]: 40.7 µM
GI50 ([4]; read-out: GI50): 0.72 µM
GI50 ([4]; read-out: pGI50 (converted)): 0.955 µM
TGI [4]: 10.7 µM
GI50 [5]: 7.59 µM
LC50 [5]: 61.7 µM
TGI [5]: 23.4 µM
GI50 [6]: 0.372 µM
CC50 [6]: 41.7 µM
TGI [6]: 5.25 µM
GI50 [7]: 1.7 µM
LC50 [7]: 38.9 µM
TGI [7]: 6.76 µM
GI50 [8]: 0.0339 µM
CC50 [8]: 15.5 µM
TGI [8]: 1.45 µM
GI50 [9]: 0.794 µM
LC50 [9]: 34.7 µM
TGI [9]: 5.01 µM
GI50 [10]: 1.51 µM
LC50 [10]: 8.51 µM
TGI [10]: 3.63 µM
GI50 [11]: 0.0372 µM
CC50 ([11]; read-out: pLC50 (the source's name) (converted)): 26.9 µM
TGI ([11]; read-out: pTGI (converted)): 0.776 µM
GI50 [12]: 2.63 µM
LC50 [12]: 63.1 µM
TGI [12]: 19.1 µM
GI50 [13]: 1.38 µM
LC50 [13]: 38 µM
TGI [13]: 14.8 µM
GI50 [14]: 1.12 µM
LC50 [14]: 7.94 µM
TGI [14]: 2.95 µM
GI50 [15]: 0.123 µM
LC50 [15]: 33.9 µM
TGI [15]: 6.31 µM
GI50 [16]: 2.19 µM
LC50 [16]: 41.7 µM
TGI [16]: 8.91 µM
GI50 [17]: 1.2 µM
CC50 [17]: 8.13 µM
TGI [17]: 2.88 µM
GI50 [18]: 0.275 µM
LC50 [18]: 69.2 µM
TGI [18]: 12 µM
GI50 [19]: 5.89 µM
LC50 [19]: 55 µM
TGI [19]: 21.4 µM
GI50 [20]: 0.263 µM
LC50 [20]: 100 µM
TGI [20]: 6.92 µM
GI50 [21]: 0.339 µM
LC50 (concentration killing 50% of cells) [21]: 64.6 µM
TGI [21]: 9.12 µM
GI50 [22]: 0.955 µM
LC50 [22]: 5.37 µM
TGI [22]: 2.29 µM
GI50 [23]: 1.41 µM
LC50 [23]: 39.8 µM
TGI [23]: 7.08 µM
GI50 [24]: 1.51 µM
LC50 [24]: 26.3 µM
TGI [24]: 4.47 µM
GI50 [25]: 6.92 µM
LC50 [25]: 56.2 µM
TGI [25]: 22.4 µM
GI50 [26]: 1.45 µM
LC50 [26]: 15.5 µM
TGI [26]: 4.07 µM
GI50 [27]: 0.331 µM
LC50 [27]: 5.13 µM
TGI [27]: 1.58 µM
GI50 [28]: 2.51 µM
LC50 [28]: 45.7 µM
TGI ([28]; read-out: pTGI (converted)): 13.2 µM
GI50 [29]: 1.17 µM
LC50 [29]: 7.08 µM
TGI [29]: 2.88 µM
GI50 [30]: 0.0105 µM
LC50 [30]: 100 µM
TGI [30]: 0.347 µM
GI50 [31]: 0.117 µM
LC50 [31]: 12 µM
TGI [31]: 2.45 µM
GI50 [32]: 3.39 µM
LC50 [32]: 43.7 µM
TGI [32]: 14.1 µM

COc1cc(/C=C/c2cc3c(c(OC)c2)O[C@]2(C)CC[C@@H](O)C(C)(C)[C@H]2C3)cc(O)c1C/C=C(\C)CCC=C(C)C
GI50 [1]: 0.155 µM
LC50 [1]: 7.59 µM
TGI [1]: 1.1 µM
GI50 [2]: 4.27 µM
CC50 [2]: 22.9 µM
TGI [2]: 10.7 µM
GI50 [3]: 1.51 µM
CC50 [3]: 30.2 µM
TGI [3]: 6.61 µM
LC50 [4]: 28.2 µM
GI50 ([4]; read-out: GI50): 2.45 µM
GI50 ([4]; read-out: pGI50 (converted)): 2.45 µM
TGI [4]: 10.5 µM
GI50 [5]: 6.76 µM
LC50 [5]: 29.5 µM
TGI [5]: 14.1 µM
GI50 [6]: 0.741 µM
CC50 [6]: 37.2 µM
TGI [6]: 10 µM
GI50 [7]: 1.12 µM
LC50 [7]: > 50.1 µM
TGI [7]: 6.61 µM
GI50 [8]: 0.123 µM
CC50 [8]: 4.17 µM
TGI [8]: 0.363 µM
GI50 [9]: 4.27 µM
LC50 [9]: 28.8 µM
TGI [9]: 11.7 µM
GI50 [10]: 5.89 µM
LC50 [10]: 28.8 µM
TGI [10]: 13.2 µM
GI50 [12]: 5.75 µM
LC50 [12]: 28.8 µM
TGI [12]: 12.9 µM
GI50 [13]: 3.24 µM
LC50 [13]: > 50.1 µM
TGI [13]: 18.2 µM
GI50 [14]: 1.29 µM
LC50 [14]: 17.8 µM
TGI [14]: 6.03 µM
GI50 [15]: 3.63 µM
LC50 [15]: 30.2 µM
TGI [15]: 11.7 µM
GI50 [16]: 7.08 µM
LC50 [16]: 32.4 µM
TGI [16]: 15.1 µM
GI50 [17]: 2.04 µM
CC50 [17]: 19.5 µM
TGI [17]: 7.76 µM
GI50 [18]: 1.05 µM
LC50 [18]: 25.1 µM
TGI [18]: 9.12 µM
GI50 [19]: 5.89 µM
LC50 [19]: 25.7 µM
TGI [19]: 12.3 µM
GI50 [20]: 1.2 µM
LC50 [20]: 22.9 µM
TGI [20]: 4.07 µM
GI50 [21]: 1.32 µM
LC50 (concentration killing 50% of cells) [21]: 16.2 µM
TGI [21]: 5.25 µM
GI50 [22]: 0.955 µM
LC50 [22]: 6.92 µM
TGI [22]: 2.34 µM
GI50 [23]: 2.29 µM
LC50 [23]: 23.4 µM
TGI [23]: 9.12 µM
GI50 [24]: 5.62 µM
LC50 [24]: 26.9 µM
TGI [24]: 12.3 µM
GI50 [25]: 5.37 µM
LC50 [25]: 27.5 µM
TGI [25]: 12 µM
GI50 [26]: 3.63 µM
LC50 [26]: 23.4 µM
TGI [26]: 10.5 µM
GI50 [27]: 1.23 µM
LC50 [27]: 14.1 µM
TGI [27]: 3.98 µM
GI50 [29]: 1.35 µM
LC50 [29]: 18.6 µM
TGI [29]: 6.03 µM
GI50 [30]: 0.178 µM
LC50 [30]: > 50.1 µM
TGI [30]: 1.55 µM
GI50 [31]: 1.82 µM
LC50 [31]: 21.9 µM
TGI [31]: 8.32 µM
GI50 [32]: 6.76 µM
LC50 [32]: > 50.1 µM
TGI [32]: 18.6 µM
